A short description of test [1]: reducers of endogenous Her2 protein level, primary screen, SKBR3 breast tumor cells, AlphaScreen, ATP viability (AID 461;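 active means Her2 level under about 52% in both replicate screens, with viability over 70% of control, limit read from the data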;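 on Her2 level: lower value means less Her2 protein in the cells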;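 on viability: percent of carrier control wells set as 100% viability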). The note with it: 18-24 h, measured here: SKBR3 viability, ATP luminescence, at 10 µM.
The target in test [2] is Receptor tyrosine-protein kinase erbB-2 (Homo sapiens) (UniProt P04626). Described as above. The following applies: 18-24 h, at 10 µM, stronger effect = lower value.
Test [3] in a line: SK-BR-3 cell growth inhibitors, pilot screen, 24 h, human (AID 572;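 active means viability at or below 10% of carrier control in both of two separate runs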;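 further: compound exposure lasted between 18 and 24 h rather than exactly 24 h; 100% = carrier-treated control wells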). The note with it: SK-BR-3 viability, CellTiter-Glo luminescence, at 10 µM, stronger effect = lower value.
Test [4] can be described thus: HUVEC growth inhibition – cell-based, human, primary screen (AID 575).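 Further: 100% = median of untreated cell wells with 0.1% DMSO on each plate.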 The note with it: HUVEC proliferation, CellTiter-Glo luminescence, 72 h; at 10 µM; stronger effect = lower value. In short, it runs like this: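 Timing: 72 h treatment at 37 °C; material: HUVEC primary cells; technique: CellTiter-Glo luminescence measuring cellular ATP; controls: vehicle and MePR control wells; measure: percent of median DMSO-control luminescence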

A short description of test [5]: growth inhibitors of H69AR lung tumor, primary screen, human, duplicate replicates (AID 580;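 active means viability at or under a set limit in both replicates, limit being median viability minus 3 SD, cut at about 48% in these data, passing the limit was not always enough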;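 further: 100% = mean luminescence of untreated wells and 0% = no signal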). The note with it: H69AR lung tumor cells viability, ATP luminescence, 72 h; at 10 µM; stronger effect = lower value.
A short description of test [6]: reversal of MRP1-mediated doxorubicin resistance, pilot screen, H69AR cells, doxorubicin co-treatment (AID 601;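 active means viability loss from added drug above about 55%, and viability with drug at most 40%, in both replicates, limit read from the data, passing the limit was not always enough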). The following applies: CellTiter-Glo, 72 h, at 10 µM; for differential viability (reversal): stronger effect = higher value.
Test [7] is described as follows: 384-well plate pilot, post-Golgi transport modulator project, inhibition of yeast transport mutant growth (AID 636; in the data active means inhibition above about 31%). The following applies: absorbance 615 nm, about 18 h, stronger effect = higher value.
Test [8] can be described thus: growth suppression of yeast trafficking mutant, preliminary HTS, modulators of trafficking downstream of Golgi apparatus project, 1536-format plate, OD 615 nm (AID 637; in the data active means inhibition above about 30%). The note with it: yeast transport mutant growth, absorbance 615 nm, 18 h; stronger effect = higher value.
[9] abbreviates: H69AR cells + 2 uM doxorubicin, measured here: viability with 2 uM doxorubicin, stronger effect = lower value.
Setting [10] is: H69AR cells, compound alone cytotoxicity.

The source made the active and inactive calls.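 How the source made its calls, unless noted: active means viability at or below 30% in both replicate assays; inconclusive means viability at or below 30% in just one of the two assays; inactive means the rest.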

Sequence of Receptor tyrosine-protein kinase erbB-2 (Homo sapiens) (P04626 whole entry, looked up): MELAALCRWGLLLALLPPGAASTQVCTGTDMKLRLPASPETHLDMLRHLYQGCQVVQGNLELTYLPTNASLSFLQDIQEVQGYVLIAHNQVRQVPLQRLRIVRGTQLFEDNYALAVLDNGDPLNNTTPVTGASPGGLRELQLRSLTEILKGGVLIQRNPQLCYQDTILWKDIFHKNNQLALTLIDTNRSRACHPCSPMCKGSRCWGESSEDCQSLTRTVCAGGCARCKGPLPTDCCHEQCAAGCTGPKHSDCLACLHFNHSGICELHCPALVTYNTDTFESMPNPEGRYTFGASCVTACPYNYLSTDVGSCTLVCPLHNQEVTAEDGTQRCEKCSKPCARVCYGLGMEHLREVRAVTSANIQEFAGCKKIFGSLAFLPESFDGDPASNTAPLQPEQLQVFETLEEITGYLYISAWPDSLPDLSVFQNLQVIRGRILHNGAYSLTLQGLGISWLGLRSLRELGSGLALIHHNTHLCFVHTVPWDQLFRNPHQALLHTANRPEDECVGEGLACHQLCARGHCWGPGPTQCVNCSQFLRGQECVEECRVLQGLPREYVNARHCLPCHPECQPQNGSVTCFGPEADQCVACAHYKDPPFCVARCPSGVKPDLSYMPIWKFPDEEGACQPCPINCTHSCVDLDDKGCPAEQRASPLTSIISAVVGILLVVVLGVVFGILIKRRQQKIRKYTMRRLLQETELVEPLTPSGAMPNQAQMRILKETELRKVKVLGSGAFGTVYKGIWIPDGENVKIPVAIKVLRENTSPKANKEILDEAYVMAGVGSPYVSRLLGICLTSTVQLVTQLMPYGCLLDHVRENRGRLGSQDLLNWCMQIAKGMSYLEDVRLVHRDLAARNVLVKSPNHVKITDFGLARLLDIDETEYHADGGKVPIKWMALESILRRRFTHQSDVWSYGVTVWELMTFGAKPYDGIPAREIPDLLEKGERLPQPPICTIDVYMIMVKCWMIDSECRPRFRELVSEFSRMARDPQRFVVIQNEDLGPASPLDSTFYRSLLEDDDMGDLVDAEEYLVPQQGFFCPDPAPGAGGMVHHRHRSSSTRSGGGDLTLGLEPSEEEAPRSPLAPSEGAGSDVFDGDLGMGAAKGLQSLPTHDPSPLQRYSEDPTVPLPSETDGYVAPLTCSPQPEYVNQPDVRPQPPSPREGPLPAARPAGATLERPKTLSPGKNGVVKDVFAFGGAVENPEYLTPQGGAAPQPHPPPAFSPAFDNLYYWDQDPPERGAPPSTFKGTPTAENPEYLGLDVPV

Turning to `CCOC(=O)Nc1cc(OCC)c(NC(=O)C2CC2)cc1OCC`, the viability in test [1] was 97%; in test [3], 97% (inactive); in test [4], 111% (inactive); in test [5], 100% (inactive); in test [6] (setting [9]), 87.3%; in test [6] (setting [10]) it was 100%. For the same compound, the Her2 level in test [2] is 112% (inactive). For the same compound, in test [6] (H69AR cells + 2 uM doxorubicin), the differential viability (reversal) is 12.8% (inactive). In addition, the values for the inhibition in test [7] and in test [8] were -6.13% (inactive) and -4.26% (inactive), respectively.

With `O=C(O)CN1C(=O)CNC1=O`, the viability was 98% in test [1]; 98% (inactive) in test [3]; 99.2% (inactive) in test [4]; 97.6% (inactive) in test [5]; 95.2% in test [6] (setting [9]); 97.6% in test [6] (setting [10]). In addition, the Her2 level in test [2] was 93.5% (inactive). The differential viability (reversal) in test [6] (H69AR cells + 2 uM doxorubicin) is 2.41% (inactive). For the same compound, the inhibition in test [7] was -4.86% (inactive); in test [8] it was 7.21% (inactive).

For the compound `COc1cccc(NC(=O)Nc2cccs2)c1`, the viability was 93% in test [1]; 93% (inactive) in test [3]; 75% (inactive) in test [4]; 79.5% (inactive) in test [5]; 78.1% in test [6] (setting [9]); 79.5% in test [6] (setting [10]). In addition, the Her2 level in test [2] is 79% (inactive). Further, the differential viability (reversal) in test [6] (H69AR cells + 2 uM doxorubicin) is 1.41% (inactive). Moreover, the figures for the inhibition in test [7] and in test [8] were -6.53% (inactive) and -2.3% (inactive), respectively.

As for `CC1CCCCC1NC(=O)Cn1nnc(-c2ccc(Cl)cc2)n1` (stereo not given), the viability is 86% in test [1]; 86% (inactive) in test [3]; 72.7% (inactive) in test [4]; 91.9% (inactive) in test [5]; 77.3% in test [6] (setting [9]); 91.9% in test [6] (setting [10]). In addition, the Her2 level in test [2] was 92.5% (inactive). Also, the differential viability (reversal) in test [6] (H69AR cells + 2 uM doxorubicin) was 14.6% (inactive). In addition, the inhibition is -1.3% (inactive) in test [7] and -5.4% (inactive) in test [8].

In the case of `COc1ccc(S(=O)(=O)Nc2ccc(S(=O)(=O)N3CCCCC3)cc2)cc1OC`, the viability in test [1] was 92%; in test [3] it was 92% (inactive); in test [4], 95.8% (inactive); in test [5], 91.3% (inactive); in test [6] (setting [9]), 94.9%; in test [6] (setting [10]) it was 91.3%. Besides, the Her2 level in test [2] is 100% (inactive). In test [6] (H69AR cells + 2 uM doxorubicin), the differential viability (reversal) was -3.68% (inactive). The inhibition in test [7] is 0.13% (inactive); in test [8], -2% (inactive).

Take `c1cn(C23CC4CC(CC(C4)C2)C3)cn1`: the viability in test [1] is 113%; in test [3], 113% (inactive); in test [4], 104% (inactive); in test [5], 92.3% (inactive); in test [6] (setting [9]), 84.1%; in test [6] (setting [10]), 92.3%. The Her2 level in test [2] was 88% (inactive). Also, the differential viability (reversal) in test [6] (H69AR cells + 2 uM doxorubicin) is 8.21% (inactive). The results for the inhibition in test [7] and in test [8] were -5.6% (inactive) and 1.94% (inactive), respectively.

Take `COc1ccc(OCc2cccc(C(=O)O)c2)cc1`: the viability in test [1] was 105%; in test [3], 105% (inactive); in test [4], 75.7% (inactive); in test [5] it was 88.1% (inactive); in test [6] (setting [9]), 81%; in test [6] (setting [10]), 88.1%. Moreover, the Her2 level in test [2] was 78.5% (inactive). Moreover, in test [6] (H69AR cells + 2 uM doxorubicin), the differential viability (reversal) is 7.06% (inactive). Further, the results for the inhibition in test [7] and in test [8] were -4.47% (inactive) and 0.91% (inactive), respectively.

As to `CN(Cc1cccs1)c1ncnc2sccc12`, the viability was 112% in test [1]; 112% (inactive) in test [3]; 70.7% (inactive) in test [4]; 92.4% (inactive) in test [5]; 93% in test [6] (setting [9]); 92.4% in test [6] (setting [10]). Also, the Her2 level in test [2] is 78.5% (inactive). Besides, the differential viability (reversal) in test [6] (H69AR cells + 2 uM doxorubicin) was -0.54% (inactive). Further, the values for the inhibition in test [7] and in test [8] were -4.87% (inactive) and 1.27% (inactive), respectively.

Take `CCSCCNC(=O)c1cc(-n2cnnc2)ccc1Cl`: the viability was 138% in test [1]; 138% (inactive) in test [3]; 108% (inactive) in test [4]; 86.3% (inactive) in test [5]; 85.9% in test [6] (setting [9]); 86.3% in test [6] (setting [10]). For the same compound, in test [2], the Her2 level is 106% (inactive). In addition, the differential viability (reversal) in test [6] (H69AR cells + 2 uM doxorubicin) is 0.415% (inactive). In addition, the inhibition was -3.47% (inactive) in test [7] and -1.48% (inactive) in test [8].

As for `O=C(c1ccco1)N1CCN(C(=O)c2cc3c(s2)-c2ccccc2OC3)CC1`, the viability was 91% in test [1]; 91% (inactive) in test [3]; 107% (inactive) in test [4]; 97% (inactive) in test [5]; 94.2% in test [6] (setting [9]); 97% in test [6] (setting [10]). In test [2], the Her2 level is 113% (inactive). For the same compound, the differential viability (reversal) in test [6] (H69AR cells + 2 uM doxorubicin) is 2.87% (inactive). Further, the values for the inhibition in test [7] and in test [8] were 0.13% (inactive) and -1.64% (inactive), respectively.

With `O=C(Nc1ccc(Cl)cc1C(=O)Nc1ccncc1)c1ccco1`, the viability was 121% in test [1]; 121% (inactive) in test [3]; 70.1% (inactive) in test [4]; 41.3% (active) in test [5]; 60.5% in test [6] (setting [9]); 41.3% in test [6] (setting [10]). Besides, in test [2], the Her2 level was 48.5% (active). In addition, the differential viability (reversal) in test [6] (H69AR cells + 2 uM doxorubicin) is -19.2% (inactive). Also, the inhibition in test [7] was -1.84% (inactive); in test [8], -1.59% (inactive).

Take `O=S(=O)(c1ccc2nc(Cc3cccc(C(F)(F)F)c3)[nH]c2c1)N1CCOCC1`: the viability in test [1] is 104%; in test [3], 104% (inactive); in test [4] it was 67.9% (inactive); in test [5], 82.9% (inactive); in test [6] (setting [9]) it was 79.4%; in test [6] (setting [10]) it was 82.9%. Besides, in test [2], the Her2 level is 91% (inactive). Moreover, in test [6] (H69AR cells + 2 uM doxorubicin), the differential viability (reversal) was 3.53% (inactive). Further, the values for the inhibition in test [7] and in test [8] were -1.69% (inactive) and -0.16% (inactive), respectively.

Regarding `O=C(NC1=NCCS1)NC12CC3CC(CC(C3)C1)C2`, the viability in test [1] is 111%; in test [3], 111% (inactive); in test [4], 98.4% (inactive); in test [5] it was 93% (inactive); in test [6] (setting [9]), 88.7%; in test [6] (setting [10]), 93%. Moreover, in test [2], the Her2 level was 106% (inactive). For the same compound, the differential viability (reversal) in test [6] (H69AR cells + 2 uM doxorubicin) was 4.27% (inactive). Further, the inhibition in test [7] is -4.53% (inactive); in test [8], 5.08% (inactive).

On to `COc1ccc(S(=O)(=O)n2ccnc2)c2cccnc12`, for which the viability in test [1] was 94.5%; in test [3] it was 94.5% (inactive); in test [4], 90.7% (inactive); in test [5] it was 96.1% (inactive); in test [6] (setting [9]), 97.1%; in test [6] (setting [10]), 96.1%. Besides, in test [2], the Her2 level was 110% (inactive). In test [6] (H69AR cells + 2 uM doxorubicin), the differential viability (reversal) is -0.965% (inactive). For the same compound, the inhibition is -2.13% (inactive) in test [7] and -4.1% (inactive) in test [8].

The values are drawn from PubChem BioAssay.
